Values after ≈ are worked out from the molar mass of the structure shown. Positions of bridges follow the written chain, without caps; N, C: chain ends. Non-standard residues stand in square brackets, D forms with d. Residues, ends and D or L forms follow the SMILES beside them. *: point of attachment. Heptanoyl(6-Me) = CC(C)CCCCC(=O)*; Dab = NCC[C@H](N)C(=O)O
Experiments:
CRKP [1] = experiment: MIC, broth microdilution; type: cell-based, Klebsiella pneumonia; conditions: 24 h; for MIC, CRKP: gold complexes and antibiotics; for MIC: Klebsiella pneumoniae, read-out: MIC, CRKP
How it was run: (§1)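 Broth microdilution per CLSI guidelines in 96-well plates with test compound, incubated at 37 °C for 24 h. Growth was read on a microplate reader.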

CRKP (Clinical) = experiment: MIC, broth microdilution; type: cell-based, Klebsiella pneumonia; conditions: 24 h; for MIC, CRKP (Clinical): gold complexes and antibiotics; for MIC: Klebsiella pneumoniae, read-out: MIC, CRKP (Clinical)
How it was run: as §1

CRAB (Clinical) = experiment: MIC, broth microdilution; type: cell-based; conditions: 24 h; for MIC, CRAB (Clinical): gold complexes and antibiotics; for MIC: read-out: MIC, CRAB (Clinical)
How it was run: as §1

CRPA = experiment: MIC, broth microdilution; type: cell-based, Pseudomonas aeruginosa; conditions: 24 h; for MIC, CRPA: gold complexes and antibiotics; for MIC: Pseudomonas aeruginosa, read-out: MIC, CRPA
How it was run: as §1

CRPA (Clinical) = experiment: MIC, broth microdilution; type: cell-based, Pseudomonas aeruginosa; conditions: 24 h; for MIC, CRPA (Clinical): gold complexes and antibiotics; for MIC: Pseudomonas aeruginosa, read-out: MIC, CRPA (Clinical)
How it was run: as §1

CREC = experiment: MIC, broth microdilution; type: cell-based, Escherichia coli; conditions: 24 h; for MIC, CREC: gold complexes and antibiotics; for MIC: Escherichia coli, read-out: MIC, CREC
How it was run: as §1

CREC (Clinical) = experiment: MIC, broth microdilution; type: cell-based, Escherichia coli; conditions: 24 h; for MIC, CREC (Clinical): gold complexes and antibiotics; for MIC: Escherichia coli, read-out: MIC, CREC (Clinical)
How it was run: as §1

VISA = experiment: MIC, broth microdilution; type: cell-based, Staphylococcus aureus; conditions: gold complexes and antibiotics, 24 h
How it was run: as §1

CRKP [2] = experiment: Checkerboard microdilution assay; type: cell-based, Klebsiella pneumonia; conditions: for MIC of antibiotic: antibiotic alone; for FIC index (Au10): antibiotic in combination with Au10, CRKP; for FIC index (Au17): antibiotic in combination with Au17, CRKP; for FIC index (Auranofin): antibiotic in combination with auranofin
How it was run: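 Checkerboard: overnight cultures diluted 1000-fold, regrown to mid-log phase (OD600 0.6), diluted per CLSI and seeded in 96-well plates. Varying concentrations of gold test compound combined with varying antibiotic concentrations. Incubated 37 °C for 24 h, growth read at OD600. FICI calculated by a previously described method.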

CRKP [3] = experiment: Time-killing assay; type: cell-based, Klebsiella pneumonia; conditions: 0-80 μM
How it was run: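 Overnight CRKP culture diluted 2000-fold and grown to OD600 0.4–0.6, then diluted to OD600 0.1 and plated in 96-well format. Test compound added at 0, 10, 20, 40 or 80 μM. Growth read hourly by microplate reader for 12 h.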

cellular TrxR in CRKP = experiment: Cellular TrxR activity assay; type: cell-based, Klebsiella pneumonia; conditions: read-out: IC50, cellular TrxR; CRKP treated 4 h, TrxR assay kit
How it was run: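 Overnight CRKP culture diluted and regrown to mid-log phase (OD600 0.6). Suspensions exposed to test compound at 0, 2.5, 5, 10 or 20 μM for 4 h. Cellular TrxR activity measured with a commercial TrxR activity kit.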

recombinant CRKP TrxR = experiment: Inhibition of recombinant CRKP TrxR; type: biochemical, Klebsiella pneumonia; conditions: read-out: IC50, recombinant CRKP TrxR; DTNB reduction assay
How it was run: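 TrxR activity read by DTNB reduction assay (NADPH plus DTNB, A412 change over 5 min at 37 °C). Ki came from varying DTNB 0–2 mM and test compound 0–40 μM, fitted to a competitive inhibition model. Reversibility: NADPH-prereduced enzyme (100 μM, 10 min) was treated with 30 μM compound for 30 min, then NAP-5 desalted. Alternatively, after 30 min RT exposure, enzyme was dialysed 4 h at 4 °C (15,000 Da cutoff).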

cellular GR in CRKP = experiment: Cellular GR activity assay; type: cell-based, Klebsiella pneumonia; conditions: CRKP treated 4 h, GR assay kit
How it was run: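 CRKP overnight culture diluted and regrown to mid-log phase (OD600 0.6), then treated with test compound. Cellular glutathione reductase activity measured with a commercial GR activity kit.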

recombinant CRKP GR = experiment: Inhibition of recombinant CRKP GR; type: biochemical, Klebsiella pneumonia
How it was run: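 Purified CRKP GR (final 2 nM) in 50 mM Tris-HCl pH 7.5 with 2 mM EDTA was preincubated with test compound at 37 °C for 30 min. GSSG and NADPH were then added, with A340 read at 10 s and after 5 min at 37 °C. Ki came from varying GSSG 0–5 mM and compound 0–20 μM under a competitive model. Reversibility: 30 min RT exposure, then NAP-5 desalting (1 mM GSSG, 300 μM NADPH) or 4 °C, 4 h dialysis (15,000 Da cutoff).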

CRKP [4] = experiment: Intracellular superoxide radical detection; type: cell-based, Klebsiella pneumonia; conditions: 4 h
How it was run: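 Mid-log CRKP (OD600 0.6) loaded with DHE for 20 min at 37 °C with shaking, treated with test compound at 0, 10, 20 or 40 μM for 4 h, and washed three times in ice-cold PBS. Flow cytometry collected 100,000 cells. For HPLC, cells at OD600 0.3 took up 20 μM DHE for 20 min, were exposed to 0 or 80 μM for 4 h and washed, with synthesized 2-OH E+ as reference.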

CRKP [5] = experiment: Cell membrane integrity; type: cell-based, Klebsiella pneumonia; conditions: 0-40 μM, 4 h, vs control
How it was run: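 Membrane integrity read from PI uptake: CRKP exposed to test compound at 0, 10, 20 or 40 μM, then analysed by single-parameter flow cytometry collecting 100,000 cells per sample.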

DNA from CRKP = experiment: DNA degradation assay; set-up: species or system Klebsiella pneumonia; conditions: purified CRKP DNA, 30 min
How it was run: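 Genomic DNA extracted from CRKP with a kit and checked by micro-spectrophotometry and agarose gel. DNA mixed with varying concentrations of test compound on ice for 30 min, also with 10 mM H2O2 for 30 min. DNA (30 ng/μL) additionally incubated with 40 μM for 2 h on ice. Degradation read by EB-stained polyacrylamide gel electrophoresis.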

CRKP [6] = experiment: Murine peritonitis infection model; type: in vivo, BALB/c mice; conditions: six mice per group, treated 1 h after i.p. CRKP
How it was run: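 Female BALB/c mice (18–20 g) randomized, six per group, and given 200 μL CRKP suspension i.p. Treatment began 1 h after infection: saline/PBS control, comparator antibiotic or test compound. Survival recorded over 48 h.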

| SMILES | MIC, CRKP (CRKP [1]) [µM] | MIC, CRKP (Clinical) (CRKP (Clinical)) [µM] | MIC, CRAB (Clinical) (CRAB (Clinical)) [µM] | MIC, CRPA (CRPA) [µM] | MIC, CRPA (Clinical) (CRPA (Clinical)) [µM] | MIC, CREC (CREC) [µM] | MIC, CREC (Clinical) (CREC (Clinical)) [µM] | MIC, VISA (VISA) [µM] | MIC of antibiotic (CRKP [2]; CRKP) [µM] | FIC index (Au10) (CRKP [2]) | FIC index (Au17) (CRKP [2]) | FIC index (Auranofin) (CRKP [2]; CRKP) | MIC (CRKP [1]) [µM] | MIC (CRKP (Clinical)) [µM] | MIC (CRAB (Clinical)) [µM] | MIC (CRPA) [µM] | MIC (CRPA (Clinical)) [µM] | MIC (CREC) [µM] | MIC (CREC (Clinical)) [µM] | other results |
| --- | --- | --- | --- | --- | --- | --- | --- | --- | --- | --- | --- | --- | --- | --- | --- | --- | --- | --- | --- | --- |
| CC(=O)OC[C@H]1O[C@@H]([S-])[C@H](OC(C)=O)[C@@H](OC(C)=O)[C@@H]1OC(C)=O.CCP(CC)CC.[Au+] [Auranofin] | >20 | >20 | 20 | >20 | >20 | >20 | >20 | 0.5 | – | – | – | – | – | – | – | – | – | – | – | interaction with cefepime or meropenem (CRKP [2]; checkerboard, CRKP): did not exhibit any synergistic interaction; bacterial growth over 12 h (CRKP [3]): only a marginal inhibitory effect; IC50 (cellular TrxR in CRKP): 11.6 µM; IC50 (recombinant CRKP TrxR): 27.2 µM; IC50, cellular GR (cellular GR in CRKP): did not show any inhibitory effects; inhibition of recombinant GR at 40 μM (recombinant CRKP GR): did not exhibit inhibitory effects; 2-OH E+ formation (HPLC) (CRKP [4]; 80 μM): no detectable 2-OH E^+; intracellular ROS (superoxide, DHE probe) (CRKP [4]; 10, 20, 40 μM, vs control): did not induce ROS generation; PI red fluorescence intensity (membrane integrity) (CRKP [5]): did not show a significant difference; DNA degradation (gel electrophoresis) (DNA from CRKP): did not demonstrate DNA degradation effect |
| CO/N=C(\C(=O)N[C@@H]1C(=O)N2C(C(=O)[O-])=C(C[N+]3(C)CCCC3)CS[C@H]12)c1csc(N)n1 [Cefepime] | – | – | – | – | – | – | – | – | 20 | 0.45 | 0.70 | 0.525 | – | – | – | – | – | – | – | MIC of antibiotic in the presence of Au10 (CRKP [2]; Au10 2 μM, CRKP): 5 µM |
| C[C@@H](O)[C@H]1C(=O)N2C(C(=O)O)=C(S[C@@H]3CN[C@H](C(=O)N(C)C)C3)[C@H](C)[C@H]12 [Meropenem] | – | – | – | – | – | – | – | – | 40 | 0.35 | 0.45 | 0.625 | – | – | – | – | – | – | – | – |
| C[C@@H](O)[C@H]1C(=O)N2C(C(=O)O)=C(SCCN=CN)C[C@H]12 [Imipenem] | – | – | – | – | – | – | – | – | – | – | – | – | 200 (≈ 59.9 µg/mL) | 100 (≈ 29.9 µg/mL) | 200 (≈ 59.9 µg/mL) | 200 (≈ 59.9 µg/mL) | 100 (≈ 29.9 µg/mL) | 50 (≈ 15 µg/mL) | 100 (≈ 29.9 µg/mL) | – |
| COc1ccc2ccc([O-])c(C=NC3CCCCC3N=Cc3cc(F)ccc3[O-])c2c1.F[P-](F)(F)(F)(F)F.[Au+3] [Au4, [1-((E)-(((1S,2R)-2-(((E)-5-fluoro-2-hydroxybenzylidene)amino)cyclohexyl)imino)methyl)-7-methoxynaphthalen-2-ol] Au(III) hexafluorophosphate] | 10 | 10 | >20 | >20 | >20 | 20 | 20 | >20 | – | – | – | – | – | – | – | – | – | – | – | – |
| CC(C)CCCCC(=O)N[C@@H](CCN)C(=O)N[C@H](C(=O)N[C@@H](CCN)C(=O)N[C@H]1CCNC(=O)[C@H]([C@@H](C)O)NC(=O)[C@H](CCN)NC(=O)[C@H](CCN)NC(=O)[C@H](CC(C)C)NC(=O)[C@@H](CC(C)C)NC(=O)[C@H](CCN)NC1=O)[C@@H](C)O [Colistin B] ({Heptanoyl(6-Me)}-[Dab]T[Dab][Dab][Dab][dL]L[Dab][Dab]T; lactam 4-C) | – | – | – | – | – | – | – | – | – | – | – | – | 50 (≈ 57.8 µg/mL) | 100 (≈ 116 µg/mL) | 3 (≈ 3.47 µg/mL) | 3 (≈ 3.47 µg/mL) | 3 (≈ 3.47 µg/mL) | 1 (≈ 1.16 µg/mL) | 1 (≈ 1.16 µg/mL) | mice surviving more than 24 h (CRKP [6]): no mice |

— article PMC12433486 (Redox Biology, 2025)
